This is an account of results in PubChem BioAssay.

Activity calls are given as the source filed them.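 The calls were made as follows, unless noted: active = Her2 level under about 52% in both replicate screens, with viability over 70% of control (limit read from the data); inconclusive = Her2 under the limit in one screen only, or viability under 70%; inactive = Her2 level above the set limit.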

Assay [1] in a line: Her2 expression decrease, cell viability multiplex – SKBR3 breast tumor cells, AlphaScreen, ATP viability, primary screen (AID 461).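 As to Her2 level: lower value means less Her2 protein in the cells.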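 As to viability: percent of carrier control wells set as 100% viability.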 To be noted: SKBR3 Her2 protein level, 18-24 h, measured here: SKBR3 viability, ATP luminescence, at 10 µM.
The target in assay [2] is Receptor tyrosine-protein kinase erbB-2 (Homo sapiens) (UniProt P04626). The assay is described as above. To be noted: 18-24 h, at 10 µM, stronger effect = lower value.
Chain of Receptor tyrosine-protein kinase erbB-2 (Homo sapiens) (P04626 whole entry, looked up): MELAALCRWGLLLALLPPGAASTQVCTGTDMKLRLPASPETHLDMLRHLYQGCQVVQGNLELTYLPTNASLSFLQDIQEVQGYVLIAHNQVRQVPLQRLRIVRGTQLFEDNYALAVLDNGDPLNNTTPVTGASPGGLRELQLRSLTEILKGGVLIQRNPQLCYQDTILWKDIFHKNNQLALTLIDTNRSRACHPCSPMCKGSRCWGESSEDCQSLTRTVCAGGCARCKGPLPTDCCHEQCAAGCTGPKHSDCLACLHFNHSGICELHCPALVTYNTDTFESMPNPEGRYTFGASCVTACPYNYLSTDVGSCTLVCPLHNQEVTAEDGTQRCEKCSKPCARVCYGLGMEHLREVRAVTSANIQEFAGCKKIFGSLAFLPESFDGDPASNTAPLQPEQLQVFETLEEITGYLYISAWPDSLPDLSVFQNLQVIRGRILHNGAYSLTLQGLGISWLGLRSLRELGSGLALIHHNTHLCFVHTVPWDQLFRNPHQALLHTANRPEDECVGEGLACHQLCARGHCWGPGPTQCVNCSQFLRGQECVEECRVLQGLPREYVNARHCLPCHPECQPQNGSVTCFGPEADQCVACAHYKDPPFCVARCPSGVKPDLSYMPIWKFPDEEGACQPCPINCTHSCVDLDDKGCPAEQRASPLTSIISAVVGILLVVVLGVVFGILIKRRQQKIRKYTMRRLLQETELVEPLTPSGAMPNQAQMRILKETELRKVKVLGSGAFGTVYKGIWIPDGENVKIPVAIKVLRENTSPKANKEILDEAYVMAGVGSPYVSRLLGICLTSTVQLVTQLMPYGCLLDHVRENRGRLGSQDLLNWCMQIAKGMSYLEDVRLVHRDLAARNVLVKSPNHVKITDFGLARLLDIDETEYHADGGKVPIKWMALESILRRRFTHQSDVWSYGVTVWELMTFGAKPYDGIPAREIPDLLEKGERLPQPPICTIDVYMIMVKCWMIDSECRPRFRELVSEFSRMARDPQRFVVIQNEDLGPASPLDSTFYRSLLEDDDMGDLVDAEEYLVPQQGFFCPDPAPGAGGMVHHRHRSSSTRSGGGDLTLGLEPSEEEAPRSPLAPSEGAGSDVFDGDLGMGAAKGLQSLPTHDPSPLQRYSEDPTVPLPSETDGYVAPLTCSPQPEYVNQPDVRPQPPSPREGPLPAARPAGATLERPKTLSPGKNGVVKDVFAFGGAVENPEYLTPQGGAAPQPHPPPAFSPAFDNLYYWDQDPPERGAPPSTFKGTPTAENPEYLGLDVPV
A short description of assay [3]: reduced viability of SK-BR-3 breast cancer cells – cell-based, 24 h, human, pilot screen (AID 572;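 active = viability at or below 10% of carrier control in both of two separate runs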;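 also: compound exposure lasted between 18 and 24 h rather than exactly 24 h; 100% = carrier-treated control wells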). The note with it: SK-BR-3 viability, CellTiter-Glo luminescence, at 10 µM, stronger effect = lower value.
Assay [4] is described as follows: HUVEC growth inhibition – cell-based, human, primary screen (AID 575;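 active = viability at or below 30% in both replicate assays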;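 also: 100% = median of untreated cell wells with 0.1% DMSO on each plate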). The note with it: HUVEC proliferation, CellTiter-Glo luminescence, 72 h; at 10 µM; stronger effect = lower value. An outline of the steps:
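Test system: primary human umbilical vein endothelial cells; medium: endothelial basal medium with 2% FBS plus growth supplements; dosing: 10 µM compound only; times: 72 h treatment at 37 °C; signal: CTG luminescence; read-out: % viability relative to median vehicle-well signal on each plate; control set: vehicle and MePR control wells; plate: 384-well, collagen-coated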

Assay [5] is described as follows: H69AR cell proliferation blockers – human, duplicate replicates, primary screen (AID 580;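 active = viability at or under a set limit in both replicates, limit being median viability minus 3 SD, cut at about 48% in these data, passing the limit was not always enough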;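 also: 100% = mean luminescence of untreated wells and 0% = no signal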). To be noted: H69AR lung tumor cells viability, ATP luminescence, 72 h; at 10 µM; stronger effect = lower value.
A short description of assay [6]: MRP1 drug-resistance reversers in H69AR cells – cell-based, doxorubicin co-treatment, pilot screen (AID 601;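 active = viability loss from added drug above about 55%, and viability with drug at most 40%, in both replicates, limit read from the data, passing the limit was not always enough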). To be noted: CellTiter-Glo, 72 h, at 10 µM; for differential viability (reversal): stronger effect = higher value.
Assay [7] is described as follows: yeast transport mutant growth inhibition pilot in 384-well plates, post-Golgi transport modulator project (AID 636; in the data active = inhibition above about 31%). The note with it: absorbance 615 nm, about 18 h, stronger effect = higher value.
Assay [8] is described as follows: growth suppression of yeast trafficking mutant, preliminary HTS, modulators of trafficking downstream of Golgi apparatus project, 1536-format plate, OD 615 nm (AID 637; in the data active = inhibition above about 30%). To be noted: yeast transport mutant growth, absorbance 615 nm, 18 h; stronger effect = higher value.
[9] abbreviates: H69AR cells + 2 uM doxorubicin, measured here: viability with 2 uM doxorubicin, stronger effect = lower value.
The mark [10] stands for this setting: H69AR cells, compound alone cytotoxicity.

For the molecule `CCCn1c(SCC(=O)Nc2cc(C)on2)nc2c1c(=O)n(C)c(=O)n2C`, the viability is 100% in assay [1]; 100% (inactive) in assay [3]; 87% (inactive) in assay [4]; 100% (inactive) in assay [5]; 84.6% in assay [6] (setting [9]); 100% in assay [6] (setting [10]). Further, in assay [2], the Her2 level was 118% (inactive). In addition, the differential viability (reversal) in assay [6] (H69AR cells + 2 uM doxorubicin) was 15.7% (inactive). The inhibition in assay [7] was 0% (inactive); in assay [8], -4.19% (inactive).
With `CC(NC(=O)c1ccco1)c1ccc2c(c1)OCCO2` (stereo not given), the viability in assay [1] was 116%; in assay [3] it was 116% (inactive); in assay [4], 90.7% (inactive); in assay [5], 96.3% (inactive); in assay [6] (setting [9]), 87.1%; in assay [6] (setting [10]), 96.3%. The Her2 level in assay [2] was 95.5% (inactive). For the same molecule, in assay [6] (H69AR cells + 2 uM doxorubicin), the differential viability (reversal) is 9.19% (inactive). Besides, the inhibition was -5.73% (inactive) in assay [7] and -1.43% (inactive) in assay [8].
As for `COc1ccc(CCNC(=O)CN(c2ccccc2OC)S(C)(=O)=O)cc1`, the viability is 112% in assay [1]; 112% (inactive) in assay [3]; 93.5% (inactive) in assay [4]; 99.9% (inactive) in assay [5]; 84.3% in assay [6] (setting [9]); 99.9% in assay [6] (setting [10]). Besides, the Her2 level in assay [2] is 99.5% (inactive). Besides, in assay [6] (H69AR cells + 2 uM doxorubicin), the differential viability (reversal) is 15.6% (inactive). For the same molecule, the inhibition in assay [7] was -2.08% (inactive); in assay [8] it was -1.48% (inactive).
Consider `Cc1cc(C)c2c(n1)nn1c(NCCCN3CCOCC3)cc(C)nc21`, for which the viability in assay [1] was 106%; in assay [3], 106% (inactive); in assay [4] it was 98.8% (inactive); in assay [5] it was 97.7% (inactive); in assay [6] (setting [9]), 90.6%; in assay [6] (setting [10]) it was 97.7%. For the same molecule, the Her2 level in assay [2] is 79% (inactive). Also, the differential viability (reversal) in assay [6] (H69AR cells + 2 uM doxorubicin) is 7.13% (inactive). For the same molecule, the figures for the inhibition in assay [7] and in assay [8] were -5.54% (inactive) and 2.38% (inactive), respectively.
On to `COC(=O)/C=c1\sc2ncnn2c1=O`, for which the viability was 95% in assay [1]; 95% (inactive) in assay [3]; 72.5% (inactive) in assay [4]; 78.7% (inactive) in assay [5]; 82.5% in assay [6] (setting [9]); 78.7% in assay [6] (setting [10]). Further, the Her2 level in assay [2] is 97.5% (inactive). Also, the differential viability (reversal) in assay [6] (H69AR cells + 2 uM doxorubicin) was -3.79% (inactive). The inhibition in assay [7] was 1.62% (inactive); in assay [8] it was 4.92% (inactive).
In the case of `O=C(CSc1nc2cc(Cl)ccc2s1)N1CCN(C(=O)c2ccco2)CC1`, the viability in assay [1] was 91%; in assay [3], 91% (inactive); in assay [4], 91.6% (inactive); in assay [5] it was 100% (inactive); in assay [6] (setting [9]), 99.5%; in assay [6] (setting [10]), 100%. Further, the Her2 level in assay [2] was 84.5% (inactive). For the same molecule, in assay [6] (H69AR cells + 2 uM doxorubicin), the differential viability (reversal) is 0.815% (inactive). Besides, the values for the inhibition in assay [7] and in assay [8] were -3.87% (inactive) and 0.97% (inactive), respectively.
As to `O=C(CN(Cc1ccc(F)cc1)C(=O)Cn1nnc2ccccc21)NCC1CCCO1` (stereo not given), the viability is 110% in assay [1]; 110% (inactive) in assay [3]; 118% (inactive) in assay [4]; 90.3% (inactive) in assay [5]; 85.8% in assay [6] (setting [9]); 90.3% in assay [6] (setting [10]). For the same molecule, the Her2 level in assay [2] was 90.5% (inactive). Also, the differential viability (reversal) in assay [6] (H69AR cells + 2 uM doxorubicin) is 4.51% (inactive). The inhibition was 0.13% (inactive) in assay [7] and -1.64% (inactive) in assay [8].
`Cc1cccc(-n2ncc3c(N)ncnc32)c1`: the viability is 94.5% in assay [1]; 94.5% (inactive) in assay [3]; 51.3% (inactive) in assay [4]; 98.3% (inactive) in assay [5]; 80.6% in assay [6] (setting [9]); 98.3% in assay [6] (setting [10]). Further, the Her2 level in assay [2] was 83.5% (inactive). The differential viability (reversal) in assay [6] (H69AR cells + 2 uM doxorubicin) is 17.7% (inactive). For the same molecule, the inhibition is -4.67% (inactive) in assay [7] and -1.31% (inactive) in assay [8].
`Cc1ccc2c(c1)CCCN2C(=O)C1CCCO1` (stereo not given): the viability in assay [1] is 101%; in assay [3], 101% (inactive); in assay [4], 99.3% (inactive); in assay [5], 108% (inactive); in assay [6] (setting [9]) it was 93.3%; in assay [6] (setting [10]) it was 108%. Also, the Her2 level in assay [2] was 100% (inactive). For the same molecule, the differential viability (reversal) in assay [6] (H69AR cells + 2 uM doxorubicin) is 14.6% (inactive). Moreover, the inhibition in assay [7] was -1.97% (inactive); in assay [8], -6.83% (inactive).
In the case of `CCOC(=O)CC(NS(=O)(=O)c1ccc(NC(C)=O)cc1)c1ccc(OCC)cc1` (stereo not given), the viability in assay [1] was 115%; in assay [3], 115% (inactive); in assay [4], 110% (inactive); in assay [5], 90.9% (inactive); in assay [6] (setting [9]) it was 93.9%; in assay [6] (setting [10]) it was 90.9%. Besides, the Her2 level in assay [2] is 100% (inactive). Besides, the differential viability (reversal) in assay [6] (H69AR cells + 2 uM doxorubicin) was -2.94% (inactive). Moreover, the inhibition is -7.63% (inactive) in assay [7] and -4.91% (inactive) in assay [8].
Regarding `CCOC(=O)Cn1c(CN2CCOCC2)nc2c1c(=O)[nH]c(=O)n2C`, the viability in assay [1] is 95%; in assay [3] it was 95% (inactive); in assay [4], 97.5% (inactive); in assay [5] it was 99.7% (inactive); in assay [6] (setting [9]), 99.5%; in assay [6] (setting [10]), 99.7%. Also, the Her2 level in assay [2] is 109% (inactive). Further, in assay [6] (H69AR cells + 2 uM doxorubicin), the differential viability (reversal) is 0.165% (inactive). The inhibition in assay [7] was -3.72% (inactive); in assay [8], -0.67% (inactive).
With `CCc1cc2c(=O)c(-c3cscn3)coc2cc1O`, the viability was 108% in assay [1]; 108% (inactive) in assay [3]; 63.5% (inactive) in assay [4]; 88.8% (inactive) in assay [5]; 102% in assay [6] (setting [9]); 88.8% in assay [6] (setting [10]). For the same molecule, the Her2 level in assay [2] was 96% (inactive). Also, the differential viability (reversal) in assay [6] (H69AR cells + 2 uM doxorubicin) was -13% (inactive). The inhibition in assay [7] was -1.32% (inactive); in assay [8], 2.95% (inactive).
In the case of `O=C(c1ccco1)N1CCN(c2c(-c3ccccc3)c3cc(Cl)ccc3[nH]c2=O)CC1`, the viability is 94% in assay [1]; 94% (inactive) in assay [3]; 52.4% (inactive) in assay [4]; 24.5% (active) in assay [5]; 6.86% in assay [6] (setting [9]); 24.5% in assay [6] (setting [10]). Moreover, in assay [2], the Her2 level was 61.5% (inactive). The differential viability (reversal) in assay [6] (H69AR cells + 2 uM doxorubicin) was 17.6% (inactive). For the same molecule, the inhibition was -2.11% (inactive) in assay [7] and 7.42% (inactive) in assay [8].
`O=C1c2cccnc2C(O)N1Cc1ccc(F)cc1` (stereo not given): the viability is 104% in assay [1]; 104% (inactive) in assay [3]; 88.8% (inactive) in assay [4]; 102% (inactive) in assay [5]; 97.7% in assay [6] (setting [9]); 102% in assay [6] (setting [10]). Moreover, in assay [2], the Her2 level is 88% (inactive). Besides, the differential viability (reversal) in assay [6] (H69AR cells + 2 uM doxorubicin) is 3.87% (inactive). For the same molecule, the inhibition in assay [7] is -4.53% (inactive); in assay [8], 2.95% (inactive).
For the molecule `CCC(C)(C(=O)NC1CCCC1)N(Cc1cccs1)C(=O)Cc1cccs1` (stereo not given), the viability in assay [1] was 122%; in assay [3] it was 122% (inactive); in assay [4] it was 103% (inactive); in assay [5], 96.8% (inactive); in assay [6] (setting [9]) it was 81.3%; in assay [6] (setting [10]) it was 96.8%. The Her2 level in assay [2] is 93% (inactive). In assay [6] (H69AR cells + 2 uM doxorubicin), the differential viability (reversal) is 15.6% (inactive). Further, the results for the inhibition in assay [7] and in assay [8] were -7.53% (inactive) and -0.63% (inactive), respectively.
